Our source for the APD75 and ERP values is ChEMBL document CHEMBL1125548, “Synthesis and pharmacological studies of N-substituted 6-[(2-aminoethyl)amino]-1,3-dimethyl-2,4(1H,3H)-pyrimidinediones, novel class III antiarrhythmic agents” (1992).

Assay [1] deals with Canis familiaris. As to the kind of experiment: The percentage change of the duration of action potential at 75% repolarization was measured before and after the administration at 1.0 ug/mL. The class given is functional, Canis lupus familiaris. Put shortly: (§1)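 Canine right-ventricular Purkinje fibers (mongrel dogs 7–11 kg, thiopental-anesthetized) superfused with Tyrode's (pH 7.5, 36 °C, gassed 95% O2/5% CO2). Compounds diluted from 1 mM water stock and added cumulatively. Readings taken 20 min after solution exchange. Result given as percent change in action potential duration.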

Assay [2] concerns Canis familiaris. Description: Percentage change of the duration of action potential at 75% repolarization was measured before and after the administration at 10.0 ug/mL. The class given is functional, Canis lupus familiaris. Put shortly: as §1
Assay [3] concerns Canis familiaris. As to the kind of experiment: The percentage change of the duration of action potential at 75% repolarization was measured before and after the administration at 3.0 ug/mL. The class given is functional, Canis lupus familiaris. Put shortly: as §1
Assay [4] relates to Canis familiaris. Description: The prolongation effect of the atrial and ventricular effective refractory period was measured before and after the administration at 0.3 mg/kg. The class given is functional, Canis lupus familiaris, Cardiac atrium. Put shortly: (§2)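 In vivo, mongrel dogs of either sex (7–13 kg), anesthetized with pentobarbital sodium 30 mg/kg iv. Left femoral artery cannulated for arterial pressure, femoral vein for drug dosing. Effective refractory period measured before and after administration.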

Assay [5] concerns Canis familiaris. Description: The prolongation effect of the atrial and ventricular effective refractory period was measured before and after the administration at 3 mg/kg. The class given is functional, Canis lupus familiaris, Cardiac atrium. Put shortly: as §2
Assay [6] relates to Canis familiaris. Description: The prolongation effect of the atrial and ventricular effective refractory period was measured before and after the administration at 1.0 mg/kg.

On to `CSc1ccc(OCCCN2CCN(c3cc(=O)n(C)c(=O)n3C)CC2)cc1.Cl`, for which the values for the APD75 in the assay on Canis familiaris [1], with Canis familiaris [2] and with Canis familiaris [3] were 4%, 25% and 13%, respectively. The ERP in the assay with Canis familiaris [4] is reported as 0%; in the assay with Canis familiaris [5], 15.4%; with Canis familiaris [6] it was 7.7%.
